Assay results from ChEMBL document CHEMBL3407422, “2-(2-oxo-morpholin-3-yl)-acetamide derivatives as broad-spectrum antifungal agents” (J Med Chem, 2015).
In brackets after ≈: the same amount, converted by molar mass. Activity calls are given as the source filed them. The rule behind the calls is not given here.

Experiments:
[1] = system: Candida albicans; assay: Antifungal activity against Candida albicans SC5314 after 24 hrs; format: functional
Procedure, shortened: (§1)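 Overnight YPD cultures diluted in PBS (1/200 for C. albicans, 1/400 for C. glabrata). Cells treated with compound, or 2.5% DMSO as solvent control, for 24 h at 37 °C. CFUs then counted; MFC is the concentration giving 99% killing of the inoculum.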

[2] = system: Candida albicans; assay: Antifungal activity against Candida albicans SC5314 infected in BALB/c mouse assessed as reduction in reduction in fungal load in kidney at 10 mg/kg/day, ip for 5 days relative to vehicle-treated control; format: functional, organism-based
Procedure, shortened: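 BALB/c mice given cyclophosphamide 100 mg/kg at 4 days and 24 h before infection and at 3 days after. Infected IV with 2×10^3 SC5314 cells in saline. Dosed IP daily for 5 days from 16 h post-infection, in DMSO/0.5% methylcellulose (5/95). Organs taken on day 7, homogenized and plated on BHI agar (18 h, 37 °C). CFU/g compared with vehicle.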

[3] = Half life in human plasma; format: ADME, cell-free
[4] = system: Trichophyton mentagrophytes; assay: Fungicidal activity against Trichophyton mentagrophytes B70554; format: functional, organism-based
Procedure, shortened: (§2)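 Inoculum of 10^3 CFU in RPMI-MOPS added to prediluted compound, highest concentration 64 µM. Growth read by resazurin fluorescence (ex 550, em 590 nm). IC50 is 50% growth inhibition versus untreated controls. Three independent replicates.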

[5] = system: Trichophyton rubrum; assay: Fungicidal activity against Trichophyton rubrum B68183; format: functional, organism-based; procedure, shortened: as §2
[6] = system: Sporothrix schenckii; assay: Fungicidal activity against Sporothrix schenckii B62482; format: functional, organism-based; procedure, shortened: as §2
[7] = system: Microsporum canis; assay: Fungicidal activity against Microsporum canis B68128; format: functional; procedure, shortened: as §2
[8] = system: Nakaseomyces glabratus; assay: Antifungal activity against Candida glabrata BG2 after 24 hrs; format: functional; procedure, shortened: as §1
[9] = system: Aspergillus fumigatus; assay: Antifungal activity against Aspergillus fumigatus CBS 117202 after 24 hrs by two-fold dilution method; format: functional; conditions: CBS 117202, 24 h
Procedure, shortened: (§3)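 Spores at 2×10^4 spores/mL in potato dextrose broth, incubated with a 2-fold compound dilution series for 24 h at 25 °C. Growth read by microspectrophotometry of the liquid cultures. MIC taken as the lowest concentration inhibiting fungal growth.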

[10] = system: Aspergillus flavus; assay: Antifungal activity against Aspergillus flavus CBS111.45 after 24 hrs by two-fold dilution method; format: functional; conditions: CBS111.45, 24 h; procedure, shortened: as §3
[11] = Cytotoxicity against human MRC5 SV2 cells after 72 hrs by fluorescence assay; format: cell-based
Procedure, shortened: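 MRC-5 SV2 cells (10^4/well) grown in MEM with L-glutamine, NaHCO3 and 5% FCS. Incubated with compound 72 h at 37 °C, 5% CO2, then resazurin added for 24 h. Fluorescence read at ex 530, em 590 nm.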

[12] = Half life in mouse plasma; format: ADME, cell-free

Compound | MFC99 [1] [µg/mL] | other results
OC(Cn1cncn1)(Cn1cncn1)c1ccc(F)cc1F [FLUCONAZOLE] | >100 | Activity [2]: Active
CCN1CC(C)(C)OC(=O)C1CC(=O)NC1CCCC1 (stereo not given) | 50 (≈ 177 µM) | –
CCN1C[C@@H](C)OC(=O)C1CC(=O)Nc1ccc(C(C)C)cc1 (stereo not given in full) | 12.5 (≈ 39.3 µM) | half-life [3]: 55 min
CC(=O)N1CC(C)(C)OC(=O)C1CC(=O)Nc1ccc(C(C)C)cc1 (stereo not given) | >25 | –
CN(C/C=C/C#CC(C)(C)C)Cc1cccc2ccccc12 [TERBINAFINE] | – | IC50 [4]: 0.02 µg/mL (≈ 0.0686 µM); IC50 [5]: 0.02 µg/mL (≈ 0.0686 µM)
CC(C)c1ccc(NC(=O)CC2C(=O)OC(C)(C)CN2Cc2ccccc2)cc1 (stereo not given) | >50 | –
CCN1CC(CC)(CC)OC(=O)C1CC(=O)Nc1ccc(C(C)C)cc1 (stereo not given) | >25 | –
CCN1CC(C)(C)OC(=O)C1CC(=O)NCc1cccs1 (stereo not given) | 25 (≈ 80.5 µM) | –
Clc1ccc(COC(Cn2ccnc2)c2ccc(Cl)cc2Cl)c(Cl)c1 (stereo not given) [MICONAZOLE] | – | IC50 [6]: 0.12 µg/mL (≈ 0.288 µM); IC50 [7]: 0.02 µg/mL (≈ 0.0481 µM)
CC(C)c1ccc(NC(=O)CC2C(=O)OC(C)(C)CN2C2CC2)cc1 (stereo not given) | >25 | –
CC(C)c1ccc(NC(=O)CC2C(=O)OC(C)(C)CN2S(C)(=O)=O)cc1 (stereo not given) | >25 | –
CCN1CC(C)(C)OC(=O)C1CC(=O)Nc1ccncn1 (stereo not given) | >50 | –
CCN1CC(C)(C)OC(=O)C1CC(=O)Nc1c(C)noc1C (stereo not given) | >50 | –
CCN1CC(C)(C)OC(=O)C1CC(=O)Nc1ccc2c(ccn2C)c1 (stereo not given) | 12.5 (≈ 36.4 µM) | IC50 [6]: 10 µg/mL (≈ 29.1 µM); MFC99 [8]: 50 µg/mL (≈ 146 µM); IC50 [7]: 6.2 µg/mL (≈ 18.1 µM); IC50 [4]: 11 µg/mL (≈ 32 µM); IC50 [5]: 11 µg/mL (≈ 32 µM); MIC [9]: 3.1 µg/mL (≈ 9.03 µM); MIC [10]: 25 µg/mL (≈ 72.8 µM); CC50 at 72 h [11]: > 20 µg/mL
CCCN1CC(C)(C)OC(=O)C1CC(=O)Nc1ccc(C(C)C)cc1 (stereo not given) | >25 | –
CCN1CC(C)(C)OC(=O)C1CC(=O)Nc1ccncc1 (stereo not given) | >50 | –
CCN1CC(C)(C)OC(=O)C1CC(=O)NCc1cccc(C(F)(F)F)c1 (stereo not given) | 25 (≈ 67.1 µM) | –
CCN1C[C@@H](c2ccccc2)OC(=O)C1CC(=O)Nc1ccc(C(C)C)cc1 (stereo not given in full) | 12.5 (≈ 32.9 µM) | half-life [3]: 31 min
CCN1CC(C)(C)OC(=O)C1CC(=O)NCc1ccccc1 (stereo not given) | 12.5 (≈ 41.1 µM) | –
CCN1CC(C)(C)OC(=O)C1CC(=O)NCCc1ccccc1 (stereo not given) | 25 (≈ 78.5 µM) | –
CCN1CC(C)(C)OC(=O)C1CC(=O)NCc1ccccc1Cl (stereo not given) | 25 (≈ 73.8 µM) | –
CCCNC(=O)CC1C(=O)OC(C)(C)CN1CC (stereo not given) | 25 (≈ 97.5 µM) | –
CCN1CC(C)(C)OC(=O)C1CC(=O)Nc1ccc2scnc2c1 (stereo not given) | >50 | –
CCN1CC(C)(C)OC(=O)C1CC(=O)NC1CCCCC1 (stereo not given) | 50 (≈ 169 µM) | –
CCN1CC(C)(C)OC(=O)C1CC(=O)NCc1ccc(Cl)c(Cl)c1 (stereo not given) | 12.5 (≈ 33.5 µM) | –
CCN1C[C@H](C)OC(=O)C1CC(=O)Nc1ccc(C(C)C)cc1 (stereo not given in full) | 12.5 (≈ 39.3 µM) | half-life [3]: 57 min
CCN1CCOCC1CC(=O)Nc1ccc(C(C)C)cc1 (stereo not given) | >50 | –

Compound | MFC99 [1] [µg/mL] | other results
CC(C)c1ccc(NC(=O)CC2C(=O)OC(C)(C)CN2C)cc1 (stereo not given) | >25 | –
CCN1CC(C)(C)OC(=O)C1CC(=O)NCc1cccc(OC)c1 (stereo not given) | 25 (≈ 74.8 µM) | –
CC(C)c1ccc(NC(=O)CC2C(=O)OC(C)(C)CN2CC(F)(F)F)cc1 (stereo not given) | >25 | –
CCN1CC(C)(C)OC(=O)C1CC(=O)Nc1ccnn1C (stereo not given) | >50 | –
CC(C)c1ccc(NC(=O)CC2C(=O)OC(C)(C)CN2CCF)cc1 (stereo not given) | >25 | –
C[C@@H]1[C@H](O)[C@@H](C)/C=C/C=C/C=C/C=C/C=C/C=C/C=C/[C@H](O[C@@H]2O[C@H](C)[C@@H](O)[C@H](N)[C@@H]2O)C[C@@H]2O[C@](O)(C[C@@H](O)C[C@@H](O)[C@H](O)CC[C@@H](O)C[C@@H](O)CC(=O)O[C@H]1C)C[C@H](O)[C@H]2C(=O)O [AMPHOTERICIN B] | 1.6 (≈ 1.73 µM) | –
CCN1CC(C)(C)OC(=O)C1CC(=O)Nc1cccnc1 (stereo not given) | >50 | –
CCN1CC(C)(C)OC(=O)C1CC(=O)NCC1CCCCC1 (stereo not given) | 25 (≈ 80.5 µM) | –
CCN1CC(C)(C)OC(=O)C1CC(=O)Nc1ccccn1 (stereo not given) | >50 | –
CCN1CC(C)(C)OC(=O)C1CC(=O)N(C)c1ccccc1 (stereo not given) | >50 | –
CC(C)c1ccc(NC(=O)CC2C(=O)OC(C)(C)CN2c2ccccc2)cc1 (stereo not given) | >50 | –
CC(C)c1ccc(NC(=O)CC2C(=O)OC(C)(C)CN2C2CCCC2)cc1 (stereo not given) | >25 | –
CCN1C(CC(=O)Nc2ccc(C(C)C)cc2)C(=O)OC(C)(C)C1(C)C (stereo not given) | >25 | –
CCN1CC(C)(C)OC(=O)C1CC(=O)NCc1ccc(Cl)cc1 (stereo not given) | 12.5 (≈ 36.9 µM) | IC50 [6]: 2.2 µg/mL (≈ 6.49 µM); MFC99 [8]: 12.5 µg/mL (≈ 36.9 µM); IC50 [7]: 2 µg/mL (≈ 5.9 µM); IC50 [4]: 2.7 µg/mL (≈ 7.97 µM); IC50 [5]: 2 µg/mL (≈ 5.9 µM); MIC [9]: 6.2 µg/mL (≈ 18.3 µM); MIC [10]: 25 µg/mL (≈ 73.8 µM); CC50 at 72 h [11]: > 20 µg/mL
CCN1CCOC(=O)C1CC(=O)Nc1ccc(C(C)C)cc1 (stereo not given) | 12.5 (≈ 41.1 µM) | half-life [3]: 22 min; MFC99 [8]: 12.5 µg/mL (≈ 41.1 µM); MIC [9]: 12.5 µg/mL (≈ 41.1 µM); half-life [12]: 32 min
CCN1CC(C)(C)OC(=O)C1CC(=O)NCc1cccc(C)c1 (stereo not given) | 12.5 (≈ 39.3 µM) | –
CCN1CC(C)(C)OC(=O)C1CC(=O)NCCC(C)(C)C (stereo not given) | 25 (≈ 83.8 µM) | –
CCN1CC(C)(C)OC(=O)C1CC(=O)NCc1ccco1 (stereo not given) | 50 (≈ 170 µM) | –
CC(C)c1ccc(NC(=O)CC2NCC(C)(C)OC2=O)cc1 (stereo not given) | >25 | –
CCN1CC(C)(C)OC(=O)C1C(C)(C)C(=O)Nc1ccc(C(C)C)cc1 (stereo not given) | >50 | –
CCN1C[C@H](c2ccccc2)OC(=O)C1CC(=O)Nc1ccc(C(C)C)cc1 (stereo not given in full) | 12.5 (≈ 32.9 µM) | half-life [3]: 49 min
CCNC(=O)CC1C(=O)OC(C)(C)CN1CC (stereo not given) | 50 (≈ 206 µM) | –
CCN1CC(C)(C)OC(=O)C1CC(=O)NCc1cccc(Cl)c1 (stereo not given) | 6.25 (≈ 18.4 µM) | –
CCN1CC(C)(C)OC(=O)C1CC(=O)N1CCOCC1 (stereo not given) | >50 | –
CC(C)c1ccc(NC(=O)CC2C(=O)OC(C)(C)CN2C(C)C)cc1 (stereo not given) | >25 | –
CCN(CC)C(=O)CC1C(=O)OC(C)(C)CN1CC (stereo not given) | >50 | –
